For 42 compounds, IC50 and Activity results are on record in ChEMBL document CHEMBL1134251, “Quinazolines as cyclin dependent kinase inhibitors” (Bioorg Med Chem Lett, 2001).

The target in assay [1] is Cyclin-dependent kinase 4/cyclin D1 (Homo sapiens, UniProt P11802). Kind of assay: In vitro inhibitory activity against human cyclin dependent kinase (CDK4/D1). In kind it is protein-complex assay.
Assay [2] deals with Cyclin-dependent kinase 2/cyclin E (Homo sapiens, UniProt P24941). Kind of assay: In vitro inhibitory activity against human cyclin dependent kinase (CDK2/E). Format: protein-complex assay.
Another assay has as its system AG1523. In words: Inhibition of SRB AG1523 cancer cell proliferation. Format: functional, cell-based. The note with it: Homo sapiens, in the assay text read “normal human fibroblast cell” for “cancer cell”. The procedure, abridged:
(§1)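 Growth-inhibition assay in HCT 116 cancer cells, with IC50 as the read-out. AG1523 cells are normal human fibroblasts and were run under the same assay conditions as HCT 116.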

The test system of another assay is HCT-116. Kind of assay: Inhibition SRB HCT 116 cancer cell proliferation. In kind it is functional, cell-based. The conditions noted are these: Homo sapiens. The gist of the method:
as §1

Assay [3] addresses Cyclin-dependent kinase 2/cyclin A (Homo sapiens, UniProt P24941). Kind of assay: Inhibition of human cyclin dependent kinase 2 (CDK2/A). Format: protein-complex assay.
Assay [4] in a line: Inhibition of human cyclin dependent kinase 6 (CDK6/D2).
Assay [5] addresses T1, Cyclin-dependent kinase 1/cyclin B (Homo sapiens, UniProt P06493). In words: Inhibition of human cyclin dependent kinase 1 (CDK1/B). In kind it is protein-complex assay.
The target in assay [6] is Cyclin-dependent kinase 4/cyclin D1 (Homo sapiens) (UniProt P11802+P24385). In words: Inhibition of human cyclin dependent kinase 4 (CDK4/D1) at 50 uM. Format: protein-complex assay. The arrangement: scale not given: the % may be the effect or the level left.
Assay [7] deals with T1, Cyclin-dependent kinase 1/cyclin B. Kind of assay: Inhibition of human cyclin dependent kinase 1 (CDC2/B). Format: protein-complex assay.

Usually IC50 stands for the concentration that gives 50% inhibition.

Sequence of Cyclin-dependent kinase 4/cyclin D1 (P11802 whole entry): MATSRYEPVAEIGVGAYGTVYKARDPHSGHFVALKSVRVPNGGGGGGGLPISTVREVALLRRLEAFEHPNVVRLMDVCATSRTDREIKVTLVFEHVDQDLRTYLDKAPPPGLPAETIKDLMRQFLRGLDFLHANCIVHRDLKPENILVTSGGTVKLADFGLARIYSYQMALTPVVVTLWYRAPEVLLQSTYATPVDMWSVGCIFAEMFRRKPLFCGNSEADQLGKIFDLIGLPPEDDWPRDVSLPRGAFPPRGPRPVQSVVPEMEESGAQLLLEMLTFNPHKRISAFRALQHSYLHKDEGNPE
Sequence of Cyclin-dependent kinase 4/cyclin D1 (P24385 whole entry, further chain): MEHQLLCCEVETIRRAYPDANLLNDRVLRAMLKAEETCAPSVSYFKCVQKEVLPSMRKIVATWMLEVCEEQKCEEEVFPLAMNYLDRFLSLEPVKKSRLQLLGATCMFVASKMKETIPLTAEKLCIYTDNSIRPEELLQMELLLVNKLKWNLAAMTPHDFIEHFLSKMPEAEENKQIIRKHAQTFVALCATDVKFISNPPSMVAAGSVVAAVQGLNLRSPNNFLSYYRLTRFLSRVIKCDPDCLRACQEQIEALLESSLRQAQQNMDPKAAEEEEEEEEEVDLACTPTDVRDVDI

On to `CC(C)(C)Nc1nc(-c2ccccc2)nc2ccccc12`, for which the IC50 in [1] is > 361 µM.

Take `CC(C)(C)Nc1nc(C(F)(F)F)nc2ccc(-c3ccco3)cc12`: the IC50 in [1] was > 3 µM; in assay [2], 1.2 µM.

As for `Fc1cccc(CNc2nc(C(F)(F)F)nc3ccccc23)c1`, the half-maximal inhibitory concentration (IC50) in [1] was > 39 µM; in assay [2], 15.6 µM.

On to `CC(Nc1nc(C(F)(F)F)nc2ccccc12)c1ccccc1` (stereo not drawn), for which the IC50 in assay [1] came to 59 µM; in assay [2], 6.8 µM.

As to `CC(C)(C)Nc1nc(C(F)(F)F)nc2ccc(O)cc12`, the IC50 with AG1523 was > 18 µM; in assay [1], 18 µM; in [2] it was 1.15 µM; with HCT-116 it was 7.3 µM.

Regarding `Fc1cc(F)cc(CNc2nc(C(F)(F)F)nc3ccccc23)c1`, the IC50 is > 19 µM in assay [1] and 8.9 µM in [2].

As for `CC(C)(C)Nc1nc(C(F)(F)F)nc2ccc(-c3ccc(N)cc3)cc12`, the values for the IC50 in [1] and in assay [2] were > 1.1 µM and 1.1 µM, respectively.

`CC(C)(C)Nc1nc(C(=O)O)nc2ccccc12`: the IC50 was > 408 µM in assay [1] and > 815 µM in [2].

Take `CC(C)(C)Nc1nc(C(F)(F)C(F)(F)F)nc2ccccc12`: the IC50 in assay [1] was > 20 µM; in assay [2], 11.9 µM.

As for `CCOC(=O)c1nc(NC(C)(C)C)c2ccccc2n1`, the IC50 in assay [1] is 168 µM; in assay [2] it was > 5.8 µM.

Regarding `CC(C)(C)Nc1nc(C(F)(F)F)nc2ccc(C(F)(F)F)cc12`, the IC50 is > 59 µM in the assay with AG1523; > 37 µM in [1]; 0.79 µM in assay [2]; 2.05 µM in [3]; 56 µM in [4]; > 0.74 µM in assay [5]. In addition, 18.6 µM corresponded to half-maximal inhibition in the assay with HCT-116 (IC50).

As to `COc1ccc(-c2ccc3nc(C(F)(F)F)nc(NC(C)(C)C)c3c2)cc1`, the IC50 in assay [1] was > 27 µM; in [2], 10 µM.

`COc1ccccc1-c1ccc2nc(C(F)(F)F)nc(NC(C)(C)C)c2c1`: the IC50 in assay [1] is > 2.7 µM; in assay [2], 1 µM.

`C[C@H](Nc1nc(C(F)(F)F)nc2ccccc12)c1ccccc1`: the Activity in assay [6] was 40%. For the same compound, the IC50 in assay [2] is 31 µM.

As for `OC1CCCN(c2nc(C(F)(F)F)nc3ccccc23)C1` (stereo not drawn), the IC50 in assay [1] is > 84 µM; in assay [2], 32.4 µM.

With `CCCC(C)Nc1nc(C(F)(F)F)nc2ccccc12` (stereo not drawn), the IC50 in assay [1] was 119 µM; in [2], 245 µM.

In the case of `CC(C)S(=O)(=O)Nc1nc(C(F)(F)F)nc2ccccc12`, the figures for the IC50 in assay [1] and in [2] were > 157 µM and > 31 µM, respectively.

Turning to `C[C@@H](Nc1nc(C(F)(F)F)nc2ccccc12)c1ccccc1`, the values for the IC50 in assay [1] and in assay [2] were 39 µM and 3.2 µM, respectively.

Regarding `CC(C)(C)Nc1nc(C(F)(F)F)nc2ccccc12`, the IC50 was > 74 µM in the assay on AG1523, 14.3 µM in assay [1], 1.5 µM in assay [2] and 20.6 µM in the assay on HCT-116.

In the case of `OCC1CCCN1c1nc(C(F)(F)F)nc2ccccc12` (stereo not drawn), the half-inhibitory concentration (IC50) in assay [1] turned out to be 63 µM; in [2], 14.8 µM.

`CC(C)(C)Nc1ncnc2ccccc12`: the concentration for half-maximal inhibition (IC50) in assay [1] is > 248 µM; in assay [2], > 50 µM.

`CC(C)(C)Nc1nc(C(F)(F)F)nc2ccc(-c3cccc(O)c3)cc12`: the figures for the IC50 in assay [1] and in assay [2] were 12 µM and 1 µM, respectively.

As to `CC(C)(C)Nc1nc(Nc2ccccc2)nc2ccccc12`, the IC50 in assay [1] was > 171 µM; in [2] it was > 34 µM.

Take `CC(Nc1nc(C(F)(F)F)nc2ccccc12)c1ccc(F)cc1` (stereo not drawn): in [6], the Activity was 35%. This compound also had an IC50 in assay [2] of 16.5 µM.

Regarding `CC(C)(C)Nc1nc(C(F)(F)F)nc2ccc(-c3ccc(-c4cccnc4)cc3)cc12`, the IC50 stood at 8.3 µM in assay [1] and 1.2 µM in assay [2].

As to `CC(C)(C)Nc1nc(C(F)(F)F)nc2ccc(-c3cccc(C(N)=O)c3)cc12`, the IC50 was > 2.5 µM in [1] and 1.3 µM in assay [2].

`CC(C)(C)Nc1nc(C(N)=O)nc2ccccc12`: the IC50 is > 490 µM in assay [1] and 164 µM in assay [2].

Turning to `CC(C)(Nc1nc(C(F)(F)F)nc2ccccc12)c1ccccc1`, the IC50 is > 151 µM in assay [1] and 14 µM in [2].

Take `CC(C)(C)Nc1nc(C(F)(F)F)nc2ccc(-c3cccnc3)cc12`: half-maximal inhibition in assay [1] (IC50) required 8.3 µM.

Take `CC(C)(C)Nc1nc(C(F)(F)F)nc2ccc(-c3ccc(Cl)cc3)cc12`: the IC50 in [1] is > 26 µM; in [2], 2.6 µM.

In the case of `CCC(C)(C)Nc1nc(C(F)(F)F)nc2ccccc12`, the IC50 in [1] came out at 16.8 µM; in assay [2] it was 1.4 µM.

Consider `CC(C)(C)Nc1nc(C(F)(F)F)nc2ccc(-c3ccc(Cl)cc3Cl)cc12`, for which the values for the IC50 in [1] and in [2] were > 2.4 µM and > 12 µM, respectively.

For the compound `CC(C)(CO)Nc1nc(C(F)(F)F)nc2ccccc12`, the figures for the concentration for half-maximal inhibition (IC50) in [1] and in [2] were 15 µM and 2.3 µM, respectively.

Take `CC(C)(C)Nc1nc(C(F)(F)F)nc2ccc(-c3ccc(O)cc3)cc12`: the IC50 in assay [1] is 11 µM; in [2], 0.7 µM.

For the compound `COc1cccc(-c2ccc3nc(C(F)(F)F)nc(NC(C)(C)C)c3c2)c1`, the IC50 in [1] is > 6.7 µM; in assay [2], 3.3 µM.

Turning to `C#CC(C)(C)Nc1nc(C(Cl)(Cl)Cl)nc2ccccc12`, the IC50 in [1] was 24 µM; in assay [2], 13.5 µM; in assay [5], 35 µM; in the assay with HCT-116 it was 15 µM.

Turning to `CC(C)(C)Nc1nc(C(F)(F)F)nc2ccc(NC=O)cc12`, the IC50 in assay [1] turned out to be 14 µM; in assay [2], 0.925 µM; in the assay on HCT-116, 5.72 µM.

Turning to `CC(C)(C)Nc1nc(C(Cl)(Cl)Cl)nc2ccccc12`, the IC50 was determined as 23 µM in assay [7]; 11.9 µM in assay [1]; 6.1 µM in assay [2]; 25.8 µM in assay [3]; 25 µM with HCT-116.

For `CC(C)(C)Nc1nc(C(F)(F)F)nc2ccc(-c3cccc(N)c3)cc12`, the IC50 in assay [1] was > 2.1 µM.

Turning to `CC(C)(C)Nc1nc(C(F)(F)F)nc2ccc(-c3ccccc3)cc12`, the values for the IC50 in assay [1] and in assay [2] were 7.7 µM and 1.8 µM, respectively.

Consider `CC(C)(C)Nc1nc(C(F)(F)F)nc2ccc(-c3cccs3)cc12`, for which the values for the IC50 in assay [1] and in assay [2] were 6.4 µM and 1.18 µM, respectively.

On to `CC(C)(C)Nc1nc(C(F)(F)F)nc2ccc(-c3ccsc3)cc12`, for which the IC50 in the assay with AG1523 is > 28 µM; in [1] it was 3.55 µM; in assay [2], 0.545 µM; with HCT-116 it was 18.4 µM.
